ZTA DNA inh – counter-screen for EBNA-1 inhibitors: inhibitors of Epstein-Barr virus ZTA | ZTA-DNA binding, fluorescence polarization | inhibition, % at 11 µM | 320,000 compounds, 0.15% hits | AID 2234; in the data active = inhibition above about 33%
Target sequence (P03206 whole entry, looked up): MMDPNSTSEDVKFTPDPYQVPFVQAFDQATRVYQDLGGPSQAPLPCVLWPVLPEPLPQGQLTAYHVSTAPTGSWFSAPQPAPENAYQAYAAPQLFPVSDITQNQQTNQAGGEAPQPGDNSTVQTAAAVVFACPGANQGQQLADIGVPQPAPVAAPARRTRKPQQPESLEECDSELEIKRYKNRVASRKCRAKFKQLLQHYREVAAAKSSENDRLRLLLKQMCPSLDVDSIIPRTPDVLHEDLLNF
NS3 helicase inh – blocks Hepatitis C virus NS3 helicase unwinding. inhibition, % at 10.9 µM. AID 1800. 290,000 compounds, 0.56% hits. NS3 helicase DNA unwinding, Cy5 molecular beacon fluorescence;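 active = inhibition above the mean of all tested compounds plus 3 SD, set per campaign, cut at about 35% in these data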;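 also: 0% = DMSO wells and 100% = thioflavine S control wells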
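assay system = NS3 helicase fragment of HCV | buffer or medium = MOPS pH 6.5, MgCl2, DTT, Tween20, BSA | timing = 60 min unwinding reaction at 25 °C after ATP addition | signal = Cy5 beacon fluorescence read at start and 1 h | read-out basis = % inhibition of unwinding | control set = low DMSO, high thioflavine S at 110 µM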
NR3A LBD binder – modulators (binders) of human NR3A ligand-binding domain. NR3A LBD differential scanning fluorimetry, Tm shift; 0% = protein alone, 100% = glycine-bound protein. 340,000 compounds, 2.5% hits. Tm shift relative to glycine control, % at 25 µM. AID 1259313;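 active = melting temperature shift of at least 10% of the positive control shift, at one fixed dose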
FGF22 binding – shifts melting point of recombinant human FGF22. Q9HCT0. recombinant FGF22 thermal shift, SYPRO orange fluorescence; percent of sucrose octasulfate shift, DMSO zero. activity (Tm shift, normalised), % at 9.99 µM. 340,000 compounds, 1.5% hits. AID 651658;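 active = mean Tm shift, scaled 0 neutral to 100 positive control, at about 1.3% or above, every replicate too, limit read from the data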
Target sequence (Q9HCT0 whole entry, looked up): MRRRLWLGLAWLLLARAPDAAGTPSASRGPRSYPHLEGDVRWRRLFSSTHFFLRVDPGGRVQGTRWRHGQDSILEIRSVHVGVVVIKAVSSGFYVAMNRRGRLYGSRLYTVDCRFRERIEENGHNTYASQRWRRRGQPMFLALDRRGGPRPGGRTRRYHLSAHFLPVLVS
DNA FID counter – fluorescent intercalator displacement, NS3 helicase counter-screen | inhibition, % at 7.9 µM | AID 1845 | DNA fluorescent intercalator displacement, fluorescence | 290,000 compounds, 0.17% hits; in the data active = inhibition above about 37%;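 also: 0% = vehicle and 100% = reference compound; higher means more ethidium bromide displaced from hairpin DNA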
EBNA-1 inhibitor – blocks EBNA-1 binding to DNA; EBNA-1 DNA binding, fluorescence polarization; inhibition, % at 14.8 µM; 300,000 compounds, 0.34% hits; AID 1950; in the data active = inhibition above about 28%
EBNA-1 inh conf – EBNA-1 (EBV) inhibition, confirmation; inhibition, % at 14.8 µM; shares compounds with EBNA-1 inhibitor; Recombinant EBNA-1 DBD, Cy5-DNA fluorescence polarization; 830 compounds, 35% hits;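 active = mean inhibition across replicates above a set limit taken from the earlier primary screen, cut at about 28% in these data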;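 also: plate controls were EBNA-1 protein with DMSO for no effect and wells lacking EBNA-1 for full effect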
ZTA counter trip – ZTA (EBV) inhibition, triplicate counter-screen | inhibition, % at 11.1 µM | 830 tested, under 10 active | shares compounds with EBNA-1 inhibitor | Zta-ZRE DNA binding, Cy5 fluorescence polarization;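 active = mean inhibition over triplicates above a set limit taken from the primary EBNA-1 screen, cut at about 37% in these data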;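 also: purified full length Zta protein with Cy5 labeled ZRE DNA probe; 0% = Zta with DMSO and 100% = wells lacking Zta protein; inhibitors lower polarization by freeing the labeled DNA probe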
Starred values were filed as active, the others as inactive; x = not tested or not shown. The list is not random: actives were taken first. Their share in the collection is about 3.6%.

SMILES | ZTA DNA inh | NS3 helicase inh | NR3A LBD binder | FGF22 binding | DNA FID counter | EBNA-1 inhibitor | EBNA-1 inh conf | ZTA counter trip
COc1ccc(NC(=O)Nc2ccc3c(c2)[C@H]2C[C@H](CC(=O)O)O[C@@H](CO)[C@H]2O3)cc1 | x | x | x | 0 | x | x | x | x
CC(=O)Nc1ccc(NC(=O)CSc2ccc(-c3cccs3)nn2)cc1 | 3 | -9 | 7 | 43 | -6 | 41* | 38* | 1
CC(C)C(=O)Nc1cccc(NC(=S)NC(=O)c2ccc(Cl)cc2)c1 | -1 | 13 | -9 | x | -10 | -1 | x | x
COc1ccc(S(=O)(=O)Nc2ccc3c(c2)[C@@H]2C[C@H](CC(=O)O)O[C@H](CO)[C@@H]2O3)cc1 | x | x | x | 0 | x | x | x | x
O=C(Nc1ccncc1)Nc1ccc(F)cc1F | -3 | -3 | 2 | 0 | 7 | -1 | x | x
O=C(CSc1nnc(-c2ccc(Br)cc2)o1)Nc1cccc2ccccc12 | -1 | -1 | 0 | 0 | -10 | 40* | 52* | 0
Cc1ccc(NC(=O)c2sc3ncn(CC(=O)N4CCN(c5ccccn5)CC4)c(=O)c3c2C)cc1Cl | -13 | -5 | 14* | 0 | -28 | 31* | -3 | -1
N#Cc1c(Cl)nc(SCc2ccccc2)nc1-c1ccccc1 | 11 | 25 | x | x | -19 | 2 | x | x
C[C@@H]1CN([C@H](C)CO)C(=O)c2cc(/C=C/c3ccccc3)cnc2O[C@H]1CN(C)C(=O)CN1CCOCC1 | x | x | x | 0 | x | x | x | x
C[C@H](CO)N1C[C@H](C)[C@@H](CN(C)CC2CCCCC2)OCCCC[C@H](C)Oc2ccc(NC(=O)C3CCCCC3)cc2C1=O | x | x | x | 0 | x | x | x | x
Cc1ccc(C(=O)Nc2nc3ccc(S(C)(=O)=O)cc3s2)cc1C | -4 | -3 | -17 | 0 | -5 | 144* | 97* | 16
Cc1ccc(CNC(=O)c2ccc3nc4[nH]c5ccccc5c4nc3c2)cc1 | x | -4 | x | x | 0 | x | x | x
COc1cccc(-c2nc(-c3ccccc3)[nH]c(=O)c2C#N)c1 | -4 | 10 | -11 | x | -5 | -4 | x | x
O=C(N/N=C/c1ccc(-c2ccc(S(=O)(=O)Nc3ncccn3)cc2)o1)c1cc2ccccc2cc1O | 28 | 33 | 3 | x | -25 | 32* | 46* | 41*
COc1ccc(NC(=O)c2cc(S(=O)(=O)N3CCc4ccccc43)cn2C)cc1OC | 7 | -5 | -1 | 0 | -27 | 40* | 39* | -1
O=C(CCc1nc2sc3c(c2c(=O)[nH]1)CCCC3)Nc1ccccc1Cl | 7 | x | 1 | 0 | x | 39* | 8 | -2
CCC(C)/C(C)=N/NC(=O)c1cn(-c2ccccc2)nc1-c1ccccc1 (configuration not stated) | -2 | 2 | 0 | x | -9 | -4 | x | x
CN1CCN(c2nc(-c3ccccn3)nc3ccccc23)CC1 | -6 | 7 | 1 | x | 21 | 63* | 5 | -2
COc1ccc(C2CC(C(F)(F)F)n3nc(C(=O)Nc4ccc5c(c4)OCO5)cc3N2)cc1 (configuration not stated) | 1 | -13 | -10 | x | -19 | 40* | 110* | -1
COc1ccc(-c2csc(N3C(=O)CNC3=S)n2)cc1 | -1 | -8 | 1 | x | -1 | 82* | 44* | -11
N#Cc1c2ncn(CC(=O)c3ccc(Br)cc3)c(=O)c2c2n1CCC2 | 8 | 1 | 1 | x | -3 | 29* | 136* | 5
O=c1c2ccccc2nc2c3ccccc3c(NCc3ccco3)nn12 | 5 | 15 | -1 | x | -2 | 32* | 2 | -7
C[C@H]1CN([C@@H](C)CO)C(=O)c2cccc(NC(=O)Nc3ccc(F)cc3)c2O[C@@H]1CN(C)CC1CC1 | x | x | x | 0 | x | x | x | x
CCC(=O)N1N=C(c2c(-c3ccccc3)c3cc(Cl)ccc3[nH]c2=O)CC1c1ccco1 (configuration not stated) | 6 | 3 | 0 | x | -22 | 0 | x | x
CCOC(=O)[C@H]1[C@H]2COc3ccc(Cl)cc3[C@@H]2N2C(=O)c3ccc(Cl)cc3NC(=O)[C@@]12C | -2 | x | -5 | 0 | x | 77* | 82* | 13
SMILES | ZTA DNA inh | NS3 helicase inh | NR3A LBD binder | FGF22 binding | DNA FID counter | EBNA-1 inhibitor | EBNA-1 inh conf | ZTA counter trip
COc1ccc(NC(=O)c2ccc(C(=O)Nc3ccc(OC)cc3OC)cc2)c(OC)c1 | -7 | 3 | 0 | 43 | -5 | 56* | 51* | 10
C/C=C/c1ccc2c(c1)O[C@@H](CN(C)C(=O)c1ccncc1)[C@@H](C)CN([C@@H](C)CO)S2(=O)=O | x | x | x | 0 | x | x | x | x
CNC(=O)C[C@H]1CC[C@@H]2[C@H](COC[C@H](O)CN2S(=O)(=O)c2ccccc2Cl)O1 | x | x | x | 0 | x | x | x | x
CCCCN(C(=O)c1cc(CC)c(C)s1)c1c(N)n(CC(C)C)c(=O)[nH]c1=O | -16 | 2 | 0 | 0 | -19 | 66* | 4 | -6
CCNc1ccc(C(=O)OC(C(=O)NC(N)=O)C(C)C)cc1[N+](=O)[O-] (configuration not stated) | 0 | -2 | -2 | 0 | 1 | 33* | -11 | -5
NC(=S)N/N=C/c1ccc(/C=N/NC(N)=S)cc1 | 6 | -4 | 9 | 0 | -2 | 68* | 34* | 4
COC(=O)c1ccc(COc2ccccc2/C=N/NS(=O)(=O)c2ccc(C)cc2)cc1 | 4 | -4 | 3 | x | -1 | 67* | 29* | 14
NC(=O)CNc1ncc(C(F)(F)F)cc1Cl | 0 | 3 | -1 | 0 | -1 | -8 | x | x
COc1ccc2nc(NC(=O)CC3Oc4ccccc4NC3=O)sc2c1 (configuration not stated) | 9 | 4 | 2 | 41 | -7 | 56* | 20 | 11
COc1cccc(NC(=O)N2C[C@H](O)COC[C@@H]3O[C@H](CC(=O)NC4CCCC4)CC[C@H]32)c1 | x | x | x | 0 | x | x | x | x
O=C(Nc1ccc(Oc2ccc3c(c2)C(=O)N(c2ccc(O)cc2)C3=O)cc1)c1cccs1 | 22 | -5 | 16* | x | 4 | 28* | 55* | 13
Cc1nnc(N/N=C/C(C)c2ccccc2)[nH]c1=O (configuration not stated) | -15 | -1 | -2 | 0 | -7 | 4 | x | x
CC(=O)Nc1ccc(C(=O)CSc2nnnn2C)cc1 | -8 | -5 | -1 | 0 | 3 | 3 | x | x
COc1cccc(-c2cc(C(=O)Nc3cnn(Cc4ccc(F)cc4)c3)no2)c1 | -2 | 2 | 4 | x | -4 | 47* | 32* | 18
COc1ccccc1-c1cn(CC[C@H]2CC[C@@H](NC(=O)NC(C)C)[C@H](CO)O2)nn1 | x | x | x | 0 | x | x | x | x
